Laboratory results from ChEMBL document CHEMBL4428107 (Bioorg Med Chem, 2016).

How the values were obtained:
[1] = biological target: Histone deacetylase 1 (Homo sapiens, UniProt Q13547); assay: Inhibition of recombinant full length C-terminal FLAG-tagged/C-terminal His-tagged human HDAC1 using fluorogenic substrate by fluorescence assay
Outline: (§1)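 Outsourced HDAC isozyme panel run under proprietary protocols. Each compound was tested at 10 μM and 5 μM, using HDAC substrate 3 at 10 μM, with fluorescence read-out. […] IC50 range was bracketed from % inhibition at the two concentrations.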

[2] = biological target: T1, Histone deacetylase 2 (Homo sapiens, UniProt Q92769); assay: Inhibition of full length recombinant human HDAC2 expressed in baculovirus expression system using fluorogenic peptide RHKK(Ac) as substrate by fluorescence assay
T1 sequence (Q92769 whole entry): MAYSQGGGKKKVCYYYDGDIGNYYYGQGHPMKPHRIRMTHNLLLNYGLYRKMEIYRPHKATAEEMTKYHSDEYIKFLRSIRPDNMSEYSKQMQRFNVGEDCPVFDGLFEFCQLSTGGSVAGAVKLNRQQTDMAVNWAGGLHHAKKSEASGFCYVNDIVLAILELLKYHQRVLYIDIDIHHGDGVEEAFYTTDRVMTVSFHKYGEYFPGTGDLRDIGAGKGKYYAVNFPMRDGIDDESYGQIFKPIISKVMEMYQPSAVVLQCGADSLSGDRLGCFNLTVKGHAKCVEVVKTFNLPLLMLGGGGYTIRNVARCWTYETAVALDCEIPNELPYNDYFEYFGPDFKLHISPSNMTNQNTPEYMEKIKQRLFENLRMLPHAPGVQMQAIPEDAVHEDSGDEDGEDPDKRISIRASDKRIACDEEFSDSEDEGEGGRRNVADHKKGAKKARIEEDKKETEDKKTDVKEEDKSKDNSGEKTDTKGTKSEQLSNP

[3] = test system: HCT-116; assay: Antiproliferative activity against human HCT116 cells assessed as reduction in cell viability after 72 hrs by MTS-PMS assay; assay type: functional; conditions: Homo sapiens, HCT-116, 72 h
Outline: (§2)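 MTS-PMS viability test. Cells were seeded at 3,000/well and left 24 h at 37 °C, 5% CO2, then exposed to compound for 72 h. Screening was at 50 μM for HCT116 and MCF-7 and […], with final DMSO ≤1%. MTS:PMS was mixed 20:1, added for 3 h, and absorbance read at 490 nm. At least two independent runs were done, each in triplicate.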

[4] = test system: MCF7; assay: Antiproliferative activity against human MCF7 cells assessed as reduction in cell viability after 72 hrs by MTS-PMS assay; conditions: MCF7, 72 h
[5] = test system: MDA-MB-231; assay: Antiproliferative activity against human MDA-MB-231 cells assessed as reduction in cell viability after 72 hrs by MTS-PMS assay; assay type: functional; conditions: MDA-MB-231, 72 h; outline: as §2
[6] = test system: MOLT-4; assay: Antiproliferative activity against human MOLT4 cells assessed as reduction in cell viability after 70 hrs by Quanti-blue assay; assay type: functional; conditions: Homo sapiens, MOLT-4, 70 h
Outline: (§3)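 Quanti-Blue viability kit. HuT-78 and Molt-4 cells were grown in RPMI-1640 and seeded at 10^5 cells/mL. Compounds were screened at 50 μM for 70 h, with detection reagent present for the final 2 h. Fluorescence was read at ex 530/em 590 nm. IC50 from dose-response came from linear regression. Three independent runs.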

[7] = test system: HuT78; assay: Antiproliferative activity against human HUT78 cells assessed as reduction in cell viability after 70 hrs by Quanti-blue assay; assay type: functional; conditions: Homo sapiens, HuT78, 70 h; outline: as §3
[8] = Antiproliferative activity against human PBMC assessed as reduction in cell viability after 70 hrs by Quanti-blue assay; assay type: cell-based
Outline: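 QB fluorescence viability assay; hPBMCs purified by density centrifugation from purchased human blood, stored frozen, resuspended in RPMI-1640 with 10% heat-inactivated FBS, HEPES, pyruvate, non-essential amino acids and BME; seeded at 10^6 cells/mL. Compounds at 50 μM, 70 h plus 2 h with detection reagent; λex 530/λem 590 nm. Three independent repeats.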

[9] = biological target: T1, Histone deacetylase 2; assay: Inhibition of recombinant full length C-terminal His-tagged human HDAC2 expressed in baculovirus expression system using fluorogenic substrate by fluorescence assay
[10] = Immunomodulatory activity in human TALL-104 cells assessed as effect on degranulation by measuring augmentation of CD3-stimulated anti-LAMP fluorescence at 100 uM preincubated for 30 mins followed by anti-LAMP addition and incubated for 50 mins in the dark by flow cytometric analysis relative to control; assay type: functional
[11] = biological target: Histone deacetylase 3/Nuclear receptor corepressor 2 (HDAC3/NCoR2) (Homo sapiens, UniProt O15379); assay: Inhibition of recombinant full length C-terminal His-tagged human HDAC3/GST-tagged human Ncor2 (395 to 489 residues) expressed in baculovirus expression system using fluorogenic substrate by fluorescence assay; outline: as §1
[12] = biological target: Histone deacetylase 4 (Homo sapiens, UniProt P56524); assay: Inhibition of recombinant C-terminal His-tagged/N-terminal GST-tagged human HDAC4 (627 to 1084 residues) expressed in baculovirus expression system using fluorogenic substrate by fluorescence assay
Outline: (§4)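 Outsourced HDAC isozyme panel run under proprietary protocols. Each compound was tested at 10 μM and 5 μM, using Class 2a HDAC substrate at 2 μM, with fluorescence read-out. […] IC50 range was bracketed from % inhibition at the two concentrations.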

[13] = biological target: Histone deacetylase 5 (Homo sapiens, UniProt Q9UQL6); assay: Inhibition of recombinant C-terminal His-tagged human HDAC5 catalytic domain (656 to 1122 residues) expressed in baculovirus expression system using fluorogenic substrate by fluorescence assay; outline: as §4
Histone deacetylase 5, sequence (Q9UQL6 whole entry, the tested form may be a part): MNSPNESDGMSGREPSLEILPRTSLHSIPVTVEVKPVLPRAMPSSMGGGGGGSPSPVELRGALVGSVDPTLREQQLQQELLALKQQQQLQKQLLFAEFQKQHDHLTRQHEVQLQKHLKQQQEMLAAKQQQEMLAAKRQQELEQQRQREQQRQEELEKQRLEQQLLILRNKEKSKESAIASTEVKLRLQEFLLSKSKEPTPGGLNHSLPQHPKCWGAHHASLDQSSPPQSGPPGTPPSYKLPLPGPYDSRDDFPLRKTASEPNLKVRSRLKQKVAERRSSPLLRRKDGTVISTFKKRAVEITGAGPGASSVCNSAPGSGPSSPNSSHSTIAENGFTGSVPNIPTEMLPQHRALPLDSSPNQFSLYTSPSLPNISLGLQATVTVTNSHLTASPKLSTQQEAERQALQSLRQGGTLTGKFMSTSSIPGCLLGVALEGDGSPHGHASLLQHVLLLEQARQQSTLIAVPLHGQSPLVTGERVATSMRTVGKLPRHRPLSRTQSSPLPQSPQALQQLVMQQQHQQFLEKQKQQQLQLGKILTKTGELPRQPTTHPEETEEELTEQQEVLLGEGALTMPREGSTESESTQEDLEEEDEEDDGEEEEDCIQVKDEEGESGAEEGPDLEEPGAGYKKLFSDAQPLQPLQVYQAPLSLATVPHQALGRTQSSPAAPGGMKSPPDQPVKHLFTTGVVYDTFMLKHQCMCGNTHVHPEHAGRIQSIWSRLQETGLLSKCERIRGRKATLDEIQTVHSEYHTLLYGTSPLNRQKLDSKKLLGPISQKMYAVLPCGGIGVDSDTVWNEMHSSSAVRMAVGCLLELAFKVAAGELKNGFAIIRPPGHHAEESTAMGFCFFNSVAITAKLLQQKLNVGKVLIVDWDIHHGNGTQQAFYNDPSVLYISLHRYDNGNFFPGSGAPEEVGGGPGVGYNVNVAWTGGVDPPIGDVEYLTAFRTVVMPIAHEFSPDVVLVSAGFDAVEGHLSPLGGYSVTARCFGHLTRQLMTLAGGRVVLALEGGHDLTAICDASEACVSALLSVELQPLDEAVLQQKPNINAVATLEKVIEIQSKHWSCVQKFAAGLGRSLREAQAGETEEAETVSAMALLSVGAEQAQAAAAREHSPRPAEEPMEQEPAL

[14] = biological target: Histone deacetylase 7 (Homo sapiens, UniProt Q8WUI4); assay: Inhibition of recombinant N-terminal GST-tagged human HDAC7 (518 to end residues) expressed in baculovirus expression system using fluorogenic substrate by fluorescence assay; outline: as §4
[15] = biological target: Histone deacetylase 8 (Homo sapiens, UniProt Q9BY41); assay: Inhibition of recombinant full length C-terminal His-tagged human HDAC8 expressed in baculovirus expression system using fluorogenic substrate by fluorescence assay; outline: as §4
Histone deacetylase 8, sequence (Q9BY41 whole entry, the tested form may be a part): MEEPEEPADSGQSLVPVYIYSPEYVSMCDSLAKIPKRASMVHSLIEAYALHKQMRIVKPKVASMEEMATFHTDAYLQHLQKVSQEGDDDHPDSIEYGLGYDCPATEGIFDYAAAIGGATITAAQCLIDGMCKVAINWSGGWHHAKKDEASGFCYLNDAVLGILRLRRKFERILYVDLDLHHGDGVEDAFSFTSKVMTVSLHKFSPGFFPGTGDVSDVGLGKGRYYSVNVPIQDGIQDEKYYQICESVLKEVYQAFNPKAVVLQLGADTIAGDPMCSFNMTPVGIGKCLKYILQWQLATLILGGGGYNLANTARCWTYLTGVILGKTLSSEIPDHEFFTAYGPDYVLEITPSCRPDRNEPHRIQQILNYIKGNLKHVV

[16] = biological target: Histone deacetylase 9 (Homo sapiens, UniProt Q9UKV0); assay: Inhibition of recombinant C-terminal His-tagged human HDAC9 (604 to 1066 residues) expressed in baculovirus expression system using fluorogenic substrate by fluorescence assay; outline: as §4
Histone deacetylase 9, sequence (Q9UKV0 whole entry, the tested form may be a part): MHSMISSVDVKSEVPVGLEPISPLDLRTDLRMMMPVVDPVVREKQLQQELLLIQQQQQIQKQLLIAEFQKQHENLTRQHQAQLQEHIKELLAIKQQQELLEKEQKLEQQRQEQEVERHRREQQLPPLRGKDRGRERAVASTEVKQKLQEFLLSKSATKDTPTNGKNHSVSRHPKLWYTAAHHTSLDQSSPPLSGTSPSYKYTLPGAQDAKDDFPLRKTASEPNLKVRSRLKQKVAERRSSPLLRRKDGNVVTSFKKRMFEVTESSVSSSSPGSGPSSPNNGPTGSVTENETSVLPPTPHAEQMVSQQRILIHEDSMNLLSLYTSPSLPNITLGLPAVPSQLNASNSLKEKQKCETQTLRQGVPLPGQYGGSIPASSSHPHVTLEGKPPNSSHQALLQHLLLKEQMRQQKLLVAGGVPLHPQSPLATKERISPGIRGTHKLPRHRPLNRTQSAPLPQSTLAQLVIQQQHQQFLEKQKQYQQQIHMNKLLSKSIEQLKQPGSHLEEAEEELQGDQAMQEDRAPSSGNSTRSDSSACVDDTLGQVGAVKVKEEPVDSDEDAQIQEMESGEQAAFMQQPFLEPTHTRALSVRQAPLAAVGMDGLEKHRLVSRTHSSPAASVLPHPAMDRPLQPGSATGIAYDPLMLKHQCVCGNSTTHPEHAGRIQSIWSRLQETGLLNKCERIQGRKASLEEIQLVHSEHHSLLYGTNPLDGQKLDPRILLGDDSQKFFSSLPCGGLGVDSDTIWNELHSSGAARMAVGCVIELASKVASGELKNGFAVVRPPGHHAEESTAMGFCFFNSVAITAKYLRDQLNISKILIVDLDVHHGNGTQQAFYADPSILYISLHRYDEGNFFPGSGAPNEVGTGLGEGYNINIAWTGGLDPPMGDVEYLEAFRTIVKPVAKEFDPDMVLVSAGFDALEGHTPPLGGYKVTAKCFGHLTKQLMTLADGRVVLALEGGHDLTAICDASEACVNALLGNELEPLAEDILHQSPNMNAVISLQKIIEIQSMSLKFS

[17] = biological target: Polyamine deacetylase HDAC10 (Homo sapiens, UniProt Q969S8); assay: Inhibition of recombinant N-terminal FLAG-tagged human HDAC10 (2 to 631 residues) expressed in baculovirus expression system using fluorogenic substrate by fluorescence assay; outline: as §1
[18] = biological target: Histone deacetylase 11 (Homo sapiens, UniProt Q96DB2); assay: Inhibition of full length recombinant human HDAC11 expressed in baculovirus expression system using fluorogenic substrate by fluorescence assay; outline: as §4
Histone deacetylase 11, sequence (Q96DB2 whole entry): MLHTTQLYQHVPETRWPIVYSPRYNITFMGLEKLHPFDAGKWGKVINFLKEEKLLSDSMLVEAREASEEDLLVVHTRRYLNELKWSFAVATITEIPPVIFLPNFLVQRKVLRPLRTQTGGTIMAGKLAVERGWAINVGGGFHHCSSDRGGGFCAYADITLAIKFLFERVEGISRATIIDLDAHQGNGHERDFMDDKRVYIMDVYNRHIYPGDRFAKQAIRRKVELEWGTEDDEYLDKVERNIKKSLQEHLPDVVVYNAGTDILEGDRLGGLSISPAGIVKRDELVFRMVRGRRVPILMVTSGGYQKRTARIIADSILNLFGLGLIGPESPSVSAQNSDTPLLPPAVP

[19] = biological target: Protein deacetylase HDAC6 (Homo sapiens, UniProt Q9UBN7); assay: Inhibition of recombinant full length N-terminal GST-tagged human HDAC6 expressed in baculovirus expression system using fluorogenic substrate by fluorescence assay; outline: as §1
Protein deacetylase HDAC6, sequence (Q9UBN7 whole entry): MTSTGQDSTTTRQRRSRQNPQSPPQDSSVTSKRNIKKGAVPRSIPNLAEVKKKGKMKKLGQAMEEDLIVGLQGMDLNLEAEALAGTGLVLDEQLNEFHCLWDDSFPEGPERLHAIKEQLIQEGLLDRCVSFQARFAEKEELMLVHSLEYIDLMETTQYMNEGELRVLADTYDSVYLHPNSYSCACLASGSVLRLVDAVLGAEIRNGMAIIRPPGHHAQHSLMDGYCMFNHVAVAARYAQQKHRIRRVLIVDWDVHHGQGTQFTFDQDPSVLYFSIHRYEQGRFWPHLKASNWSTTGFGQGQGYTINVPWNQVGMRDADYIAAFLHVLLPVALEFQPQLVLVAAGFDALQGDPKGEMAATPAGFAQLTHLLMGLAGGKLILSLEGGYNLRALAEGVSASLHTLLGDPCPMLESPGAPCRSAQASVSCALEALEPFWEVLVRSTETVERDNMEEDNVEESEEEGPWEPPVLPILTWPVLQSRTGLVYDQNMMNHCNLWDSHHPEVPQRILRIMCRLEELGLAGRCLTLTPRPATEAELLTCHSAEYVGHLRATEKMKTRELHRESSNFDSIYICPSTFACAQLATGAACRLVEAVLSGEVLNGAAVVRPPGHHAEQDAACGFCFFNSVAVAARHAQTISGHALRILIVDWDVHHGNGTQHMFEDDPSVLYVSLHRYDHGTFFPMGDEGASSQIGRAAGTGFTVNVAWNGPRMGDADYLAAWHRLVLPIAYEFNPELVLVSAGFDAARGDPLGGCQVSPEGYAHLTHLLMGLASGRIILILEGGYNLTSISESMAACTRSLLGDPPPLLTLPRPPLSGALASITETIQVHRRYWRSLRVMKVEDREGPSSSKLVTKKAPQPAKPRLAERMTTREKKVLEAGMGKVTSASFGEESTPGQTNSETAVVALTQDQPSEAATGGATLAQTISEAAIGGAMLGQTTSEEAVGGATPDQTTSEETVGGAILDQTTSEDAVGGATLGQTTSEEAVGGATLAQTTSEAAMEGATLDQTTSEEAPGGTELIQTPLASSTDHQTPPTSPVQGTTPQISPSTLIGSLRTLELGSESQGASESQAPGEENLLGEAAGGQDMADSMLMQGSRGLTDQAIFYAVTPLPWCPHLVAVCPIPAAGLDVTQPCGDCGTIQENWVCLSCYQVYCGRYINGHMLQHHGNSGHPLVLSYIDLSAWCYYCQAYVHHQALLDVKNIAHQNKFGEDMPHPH

Histone deacetylase 1, sequence (Q13547 whole entry): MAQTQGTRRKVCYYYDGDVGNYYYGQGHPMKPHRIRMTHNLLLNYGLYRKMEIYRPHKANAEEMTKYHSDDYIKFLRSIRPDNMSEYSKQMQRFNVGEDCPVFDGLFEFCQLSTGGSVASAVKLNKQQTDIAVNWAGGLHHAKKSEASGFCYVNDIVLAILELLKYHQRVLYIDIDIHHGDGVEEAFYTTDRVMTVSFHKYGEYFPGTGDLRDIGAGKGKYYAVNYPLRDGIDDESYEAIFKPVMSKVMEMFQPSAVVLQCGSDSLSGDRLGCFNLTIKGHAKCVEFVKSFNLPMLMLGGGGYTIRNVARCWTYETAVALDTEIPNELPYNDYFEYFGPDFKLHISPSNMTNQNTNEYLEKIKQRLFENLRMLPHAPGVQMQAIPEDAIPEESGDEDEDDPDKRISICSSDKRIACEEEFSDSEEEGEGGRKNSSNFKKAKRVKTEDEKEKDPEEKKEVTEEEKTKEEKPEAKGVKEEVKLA

Structure (SMILES) | IC50 [1] | IC50 [2] | GI50 [3] | GI50 [4] | GI50 [5] | GI50 [6] | GI50 [7] | GI50 at 70 h [8] | IC50 [9] | Activity [10] | IC50 [11] | IC50 [12] | IC50 [13] | IC50 [14] | IC50 [15] | IC50 [16] | IC50 [17] | IC50 [18] | IC50 [19]
O=C(CCCC(=O)NCCc1ccccc1)NO | 5 to 10 µM | > 1 µM | > 50 µM | > 50 µM | > 50 µM | > 50 µM | > 50 µM | > 50 µM | 5 to 10 µM | 113% | 5 to 10 µM | 5 to 10 µM | > 10 µM | > 10 µM | 5 to 10 µM | 5 to 10 µM | 5 to 10 µM | 5 to 10 µM | < 5 µM
CCOC(=O)NCCCC(=O)NCCC(C)C |  | > 1 µM | > 50 µM | > 50 µM | > 50 µM | > 50 µM | > 50 µM | > 50 µM |  | 88% |  |  |  |  |  |  |  |  | 
C#CCOC(=O)NCCCC(=O)NCCc1ccccc1 |  | > 1 µM | > 50 µM | > 50 µM | > 50 µM | > 50 µM | > 50 µM | > 50 µM |  | 105% |  |  |  |  |  |  |  |  | 
O=C(CCCNC(=S)N1CCCC1=O)NCCc1ccccc1 |  | > 1 µM | > 50 µM | > 50 µM | > 50 µM | > 50 µM | > 50 µM | > 50 µM |  | 94% |  |  |  |  |  |  |  |  | 
CCOC(=O)NCCCC(=O)Nc1ccc(O[Si](C)(C)C(C)(C)C)cc1 |  | > 1 µM | > 50 µM | 13.8 µM | > 50 µM | > 50 µM | > 50 µM | > 50 µM |  | 171% |  |  |  |  |  |  |  |  | 
O=C(CCCNC(=O)OCCF)NCCc1ccccc1 |  | > 1 µM | > 50 µM | > 50 µM | > 50 µM | > 50 µM | > 50 µM | > 50 µM |  | 92% |  |  |  |  |  |  |  |  | 
CCOC(=O)NCCCC(=O)NCCc1cccc(F)c1 |  | > 1 µM | > 50 µM | > 50 µM | > 50 µM | > 50 µM | > 50 µM | > 50 µM |  | 90% |  |  |  |  |  |  |  |  | 
